Measured values of several laboratories.
Protocols differ between the studies behind these lines.
Target: Serine/threonine-protein kinase ULK1 (ULK1, Homo sapiens, UniProt O75385)
One construct used (O75385 1-1050): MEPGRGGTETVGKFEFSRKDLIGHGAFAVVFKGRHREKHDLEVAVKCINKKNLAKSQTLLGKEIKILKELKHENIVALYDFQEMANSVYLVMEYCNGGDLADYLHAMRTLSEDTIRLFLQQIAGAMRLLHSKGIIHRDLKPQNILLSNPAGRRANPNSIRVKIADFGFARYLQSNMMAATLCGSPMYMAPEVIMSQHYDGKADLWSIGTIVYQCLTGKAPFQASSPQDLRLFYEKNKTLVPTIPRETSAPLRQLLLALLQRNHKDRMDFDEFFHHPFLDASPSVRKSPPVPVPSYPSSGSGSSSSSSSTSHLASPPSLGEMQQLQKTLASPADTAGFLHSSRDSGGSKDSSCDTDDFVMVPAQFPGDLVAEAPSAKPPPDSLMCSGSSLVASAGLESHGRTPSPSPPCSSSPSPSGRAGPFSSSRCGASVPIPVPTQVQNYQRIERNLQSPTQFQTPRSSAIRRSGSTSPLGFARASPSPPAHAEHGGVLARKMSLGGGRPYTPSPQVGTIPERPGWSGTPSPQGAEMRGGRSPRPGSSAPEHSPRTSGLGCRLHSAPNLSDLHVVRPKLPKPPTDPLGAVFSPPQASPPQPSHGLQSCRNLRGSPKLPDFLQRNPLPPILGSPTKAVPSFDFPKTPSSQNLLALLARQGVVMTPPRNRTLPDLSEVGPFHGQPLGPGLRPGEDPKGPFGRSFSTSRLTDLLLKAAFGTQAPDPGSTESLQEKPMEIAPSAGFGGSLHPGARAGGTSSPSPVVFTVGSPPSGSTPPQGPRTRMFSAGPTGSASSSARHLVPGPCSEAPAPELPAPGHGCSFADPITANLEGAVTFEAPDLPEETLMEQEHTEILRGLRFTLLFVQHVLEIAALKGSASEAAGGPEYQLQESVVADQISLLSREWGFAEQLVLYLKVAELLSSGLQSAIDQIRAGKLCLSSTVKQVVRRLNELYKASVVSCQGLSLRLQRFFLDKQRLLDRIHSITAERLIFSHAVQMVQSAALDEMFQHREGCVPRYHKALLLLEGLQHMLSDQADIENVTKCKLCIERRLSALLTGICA

SMILES	test	setting	quantity	result
Cc1ccc(C(=O)NCc2ccsc2)cc1C#Cc1cn(C(C)C)c2ncnc(N)c12	enzyme activity, inhibitor	1 µM	activity vs control	101%
Cc1cc(NC(=O)c2cccc3cc(-c4cccc5[nH]nc(N)c45)ccc23)ccc1F	enzyme activity, inhibitor	0.1 µM	activity vs control	95%
O=C(Nc1cccc(Nc2ncc(Br)c(NCCc3cnc[nH]3)n2)c1)N1CCCC1	enzyme activity, inhibitor, radiometric	1 µM	remaining activity	6%
O=C1Nc2ccc(Cl)cc2C1=Cc1cc(Cl)c(O)c(Cl)c1	cell-free assay	0.5 µM	remaining signal	95%
Cc1nn(CC(F)(F)F)cc1Nc1nccc(NCCc2cnc[nH]2)n1	enzyme activity, inhibitor, radiometric	1 µM	remaining activity	88%
C[S+]([O-])c1ccc(-c2nc(-c3ccncc3)c(-c3ccc(F)cc3)[nH]2)cc1 (stereo not shown)	cell-free assay	0.5 µM	remaining signal	89.3%
Cc1nn(CC(F)(F)F)cc1Nc1ncc(Br)c(NCc2ccc(S(N)(=O)=O)cc2)n1	enzyme activity, inhibitor, radiometric	1 µM	remaining activity	77%
Cc1nc(Cc2cccc(C(F)(F)F)c2)sc1-c1ccc(C(N)=O)nc1	cell-free assay, competition with immobilised ligand	1 µM	remaining binding	100%
NS(=O)(=O)c1ccc(CNc2nc(Nc3cccc(NC(=O)N4CCCC4)c3)ncc2Br)cc1	enzyme activity, inhibitor, radiometric	1 µM	remaining activity	66%
CS(=O)(=O)N1CCCC(NC(=O)[C@H](CCC2CCCCC2)NC(=O)c2ccc(CNc3ncnc4c3nnn4-c3ccccc3)cc2)C1 (stereo partly shown)	cell-free assay, competition with immobilised ligand	0.1 µM	remaining binding	100%
Nc1ncnc2occ(-c3ccc(NC(=O)Nc4cc(C(F)(F)F)ccc4F)cc3)c12	cell-free assay, inhibitor	20 µM	remaining signal	48%
FC(F)(F)Oc1cccc(-c2cnc3ccc(-c4ccncc4)nn23)c1	enzyme activity, inhibitor, radiometric	5 µM	activity vs control	92%
C[C@@H](c1cccc(C#N)c1)n1cc(Cl)cc(C(N)=O)c1=N	cell-free assay, competition with immobilised ligand	1 µM	remaining binding	72%
Cc1nn(CC(F)(F)F)cc1Nc1ncc(Br)c(NCCCNC(=O)C2CCC2)n1	enzyme activity, inhibitor, radiometric	1 µM	remaining activity	3%
COc1ccc(COc2ccc(Cc3cnc(N)nc3N)cc2OC)cc1	cell-free assay	0.5 µM	remaining signal	99.7%
O=C(Nc1cnn(-c2csc(C(=O)NC3COC3)c2)c1)Nc1ccccc1Cl	enzyme activity, inhibitor	5 µM	remaining activity	134%
Cc1c(C(=O)O)cc(-c2ccc(C3CCNCC3)cc2)c2ccc(-c3ccc(C(F)(F)F)cc3)cc12	binding, competition with immobilised ligand	1 µM	remaining binding	100%
O=C(NCCCNc1nc(Nc2cccc(NC(=O)N3CCCC3)c2)ncc1Br)C1CCC1	enzyme activity, inhibitor, radiometric	1 µM	remaining activity	2%
N#Cc1ccc(Nc2ccc3[nH]c(=O)[nH]c3c2)c(Cl)c1	cell-free assay, competition with immobilised ligand	1 µM	remaining binding	81%
CCCCNc1ncc2c(-c3ccc(F)cc3)nn(C[C@H]3CC[C@H](N)CC3)c2n1	target engagement in cells, inhibitor, chemoproteomics	20 mM	inhibition	3.7%
Cc1nn(CC(F)(F)F)cc1Nc1ncc(C2CC2)c(NCc2ccc(S(N)(=O)=O)cc2)n1	enzyme activity, inhibitor, radiometric	1 µM	remaining activity	106%
NS(=O)(=O)c1cc(NC(=O)C2(c3ccccc3Cl)CC2)ccc1Oc1cccc(Cl)c1	cell-free assay, competition with immobilised ligand	1 µM	remaining binding	89%
